PDI inh: PDI (human) enzyme inhibition. PDI insulin aggregation turbidity, A650, 90 min. inhibition, % at 10 µM. hit rate 0.052% among 350,000. P07237. AID 588391;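 active means mean inhibition across replicates of 30% or more, whatever share of single replicates reach that level; inconclusive means mean inhibition below 30% while every single replicate reaches 30%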
Target sequence (P07237 whole entry, looked up): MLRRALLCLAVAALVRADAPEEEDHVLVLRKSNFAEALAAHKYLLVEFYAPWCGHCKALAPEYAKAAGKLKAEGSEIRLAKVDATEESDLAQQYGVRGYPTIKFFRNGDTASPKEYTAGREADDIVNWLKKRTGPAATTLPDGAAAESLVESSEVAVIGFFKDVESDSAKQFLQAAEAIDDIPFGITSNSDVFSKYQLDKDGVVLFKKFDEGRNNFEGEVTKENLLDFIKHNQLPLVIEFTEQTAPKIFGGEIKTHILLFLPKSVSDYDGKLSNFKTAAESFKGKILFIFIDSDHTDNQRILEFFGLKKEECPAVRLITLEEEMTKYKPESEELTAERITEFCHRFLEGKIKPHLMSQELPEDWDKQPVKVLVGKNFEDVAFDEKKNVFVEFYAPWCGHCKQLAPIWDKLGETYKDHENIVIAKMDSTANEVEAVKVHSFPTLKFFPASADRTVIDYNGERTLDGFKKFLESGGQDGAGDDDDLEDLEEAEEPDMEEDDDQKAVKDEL
RAD54 branch: RAD54 (human) branch migration inhibition | Q92698 | RAD54 Holliday junction branch migration, FAM/BHQ fluorescence | inhibition, % at 10.4 µM | hit rate 0.14% among 360,000;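 active means mean normalized replicate activity at least 40 and at least half of replicates scoring 40 or more; inconclusive means only one of the two criteria met; inactive means mean below 40 and under half of replicates reaching 40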;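 further: inhibitors cause a drop in the FAM fluorescence signal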
ERp5 inh: inhibitors of human ERp5 | Q15084 | ERp5 insulin aggregation, absorbance 650 nm, 90 min | inhibition, % at 9.99 µM | hit rate 0.05% among 350,000 | AID 651711;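 active means mean replicate inhibition above about 25%, with every replicate also reaching it, limit read from the data, passing the limit was not always enough; inconclusive means only one of those two criteria met; inactive means neither criterion met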
FN deposit inh: fibronectin deposition inhibition | AH1F fibroblasts, Alexa488-fibronectin deposition fluorescence, overnight | inhibition, % at 12.6 µM | hit rate 0.086% among 350,000 | AID 743247;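 active means mean inhibition across replicates of 30% or more, regardless of how many single replicates reach that level; inconclusive means mean under 30% yet at least half of replicates reach 30%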
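Assay system: AH1F fibroblasts assembling fluorescent fibronectin matrix; Amount: 10000 AH1F cells per well; Buffer or medium: DMEM, 2% serum; Probe or stimulus: Alexa488-fibronectin, 24 nM final in well; Doses: single compound dose, delivered by pin transfer; Incubation: 1 h adhesion, overnight exposure; Measured by: fluorescence 485/525 nm; Read-out: fibronectin deposition inhibition.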
S100A4 inh HTS: S100A4-myosin IIA interaction inhibition | P26447 | S100A4/TAMRA-MyoIIA peptide fluorescence polarization | inhibition, % at 10.7 µM | hit rate 0.14% among 360,000 | AID 652163;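 active means mean inhibition of at least 70% across replicates, with every replicate also reaching that level; inconclusive means mean inhibition reaches 70% but some replicates fall short; inactive means mean inhibition below 70%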
Target sequence (P26447 whole entry, looked up): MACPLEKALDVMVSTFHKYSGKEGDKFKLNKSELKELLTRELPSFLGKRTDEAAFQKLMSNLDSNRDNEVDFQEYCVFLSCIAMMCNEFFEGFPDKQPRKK
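Assay system: human S100A4 monomer with TAMRA-labelled myosin IIA peptide / Buffer or medium: Calcium-containing HEPES buffer, pH 7.2 / Reagent: TAMRA-labelled myosin IIA heavy-chain peptide probe, 5 nM / Compound: one dose per compound / Timing: polarization read 5 min after assay mix addition, stable 5–60 min / Benchmarks: neutral control DMSO, positive control TFP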
PglD inh: inhibitors of Campylobacter jejuni PglD acetyltransferase; purified PglD enzyme, DTNB colorimetric CoA detection; inhibition, % at 12.5 µM; hit rate 0.098% among 360,000; in the data active means inhibition above about 16%, passing the limit was not always enough; inconclusive means no clear call, values can overlap the other calls
DNA binding: counter-screen for Rad54 inhibitors: DNA binding compounds; Acridine orange-DNA displacement, fluorescence polarization, 20 min; shares compounds with RAD54 branch; AC50, µM (highest dose often 35 µM); hit rate 8% among 460;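 active means signal drop giving an AC50 within twice the top valid tested concentration of each sample, actives reach about 35 µM in these data; inactive means activity opposite to expected, plus the rest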;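 further: polarization loss reports compound binding to salmon sperm DNA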
A number is an active result; - = inactive; ? = inconclusive; . = not tested or not shown. The list is not random: actives were taken first. Their share in the collection is about 0.44%.

SMILES	PDI inh	RAD54 branch	ERp5 inh	FN deposit inh	S100A4 inh HTS	PglD inh	DNA binding
COc1ccc(CCNC(=O)c2cc3c(=O)n4cccc(C)c4nc3n(CCCN3CCOCC3)c2=N)cc1	-	59	-	-	-	-	-
C[C@@H]1CN([C@@H](C)CO)C(=O)Cc2cc(N(C)C)ccc2O[C@H]1CN(C)C(=O)Nc1ccc(C(F)(F)F)cc1	.	-	-	-	-	-	.
Cc1ccc(S(=O)(=O)N(C)C[C@@H]2OCCCC[C@@H](C)Oc3ccc(NS(C)(=O)=O)cc3C(=O)N([C@@H](C)CO)C[C@@H]2C)cc1	.	-	-	-	88	-	.
C[C@@H]1CCCCO[C@@H](CN(C)C(=O)c2ccccc2)[C@@H](C)CN([C@H](C)CO)C(=O)c2cc(NC(=O)NC3CCCCC3)ccc2O1	.	-	-	-	-	-	.
COc1ccc(OC)c2sc(N(CCN(C)C)C(=O)c3ccc4ccccc4c3)nc12	-	69	-	-	-	-	-
COc1ccc(-c2cnc3c(NC(C)=O)cc(-c4cccc(C(=O)NCCO)c4)cn23)cc1OC	-	-	-	-	-	-	.
C[C@@H]1CN(C)C(=O)c2cc(NS(C)(=O)=O)ccc2O[C@@H]1CN(C)S(C)(=O)=O	.	.	.	-	.	.	.
CC1(C)c2ccccc2N(CC(N)=O)C12C=Cc1ccccc1O2 (stereo unspecified)	-	-	-	-	-	-	.
CS(=O)(=O)N1Cc2ccccc2CC1C(=O)O (stereo unspecified)	-	-	-	-	-	-	.
Cc1ccc2oc(=O)c3cc(C(=O)NCCCN4C(C)CCCC4C)sc3c2c1 (stereo unspecified)	-	53.8	-	-	-	-	-
C[C@@H]1CN([C@@H](C)CO)C(=O)c2cc(C#CCN(C)C)cnc2O[C@H]1CN(C)C(=O)c1cccnc1	.	-	-	-	-	-	.
Cc1noc(C)c1S(=O)(=O)Nc1cccc2c1O[C@H](CN(C)Cc1ccc(C(=O)Nc3ccccc3N)cc1)[C@H](C)CN([C@H](C)CO)C2=O	.	.	-	-	-	.	.
Cc1c(Cl)ccc(S(=O)(=O)NCCCn2ccnc2)c1Cl	-	?	-	-	-	-	-
COc1ccccc1Nc1nc(NCC2CCCO2)c2ccccc2n1 (stereo unspecified)	-	67.5	-	-	-	-	-
CCN(CC)CCN(C(=O)c1ccc2ncsc2c1)c1nc2cc3c(cc2s1)OCO3	-	?	-	.	-	-	-
Nc1cc2ccncc2c2ccccc12	-	69.7	-	-	-	-	-
CCN1CCN(c2cc(C)c3cc(NC(=S)N4CC(C)CC(C)C4)ccc3n2)CC1 (stereo unspecified)	-	?	-	-	-	-	-
CCN1C(=O)CCN(C2CCCC2)c2nc(Nc3ccc(C(=O)NC4CCN(C)CC4)cc3OC)ncc21	-	?	-	-	-	-	-
CCNC(=O)CC1C(=O)N(C)C(=S)N1NC(=O)c1ccc(Cl)cc1 (stereo unspecified)	-	-	.	.	.	-	.
O=C1O[C@@H](c2ccccc2)[C@@H](c2ccccc2)N2[C@@H](c3ccccc3OCCO)[C@]3(C(=O)Nc4ccc(C#CCCO)cc43)[C@@H](C(=O)O)[C@H]12	.	-	-	.	-	-	.
O=C(C[C@@H]1CC[C@@H]2[C@H](COC[C@H](O)CN2Cc2ccccc2F)O1)N[C@H]1CCN(Cc2ccccc2)C1	.	-	-	-	-	-	.
Cc1ccc2oc(=O)c3cc(C(=O)NCCCN4CCN(C)CC4)sc3c2c1	-	62.2	-	-	-	-	-
CC1OC(Oc2c(-c3cc(O)c(O)c(O)c3)oc3cc(O)cc(O)c3c2=O)C(O)C(O)C1O (stereo unspecified)	.	-	-	.	-	-	.
Cc1cccc(Nc2c3c(nc4ccccc24)CCC3)c1	-	-	-	-	-	-	.
O=c1c2ccccc2oc2ccc(NCCCN3CCOCC3)cc12	-	?	-	-	-	-	-
SMILES	PDI inh	RAD54 branch	ERp5 inh	FN deposit inh	S100A4 inh HTS	PglD inh	DNA binding
C[C@H]1CN([C@@H](C)CO)C(=O)c2ccccc2-c2ccccc2CO[C@H]1CN(C)S(=O)(=O)CC(F)(F)F	.	-	-	.	-	-	.
CC[n+]1ccccc1/C=C/c1ccc(N(C)C)cc1	-	-	-	-	-	-	.
CCN1CCN(C(=S)Nc2ccc3nc(N4CCN(CC)CC4)cc(C)c3c2)CC1	-	62	.	.	.	-	-
C[C@H]1CN(C)C(=O)c2cc(N(C)C)ccc2O[C@@H]1CN(C)C	.	.	.	-	.	.	.
COc1cc2nc(NCCCN3CCN(C)CC3)n3nc(-c4ccccc4)nc3c2cc1OC	-	102	.	-	.	-	-
CN(C)CCCNc1nc2cc(-c3cccc(Cl)c3)sc2c(=O)n1C	-	50	-	-	-	-	-
CCC(=O)N[C@@H]1CC[C@@H](CCn2cc(CN(C)C)nn2)O[C@H]1CO	.	-	-	-	-	-	.
CCN(CC)CCCNc1nc2cc(OC)c(OC)cc2c2nc(-c3ccccc3)nn12	-	106	.	-	.	-	-
Cc1cccn2c(=O)c3cc(C(=O)NCCN4CCOCC4)c(=N)n(CCN4CCOCC4)c3nc12	-	51	-	-	-	-	-
Cn1cccc1CC(=O)N/N=C\c1c2ccccc2cc2ccccc12	-	-	.	-	.	-	.
CC(C)C#Cc1ccc([C@@H]2[C@@H](C#N)N(C(=O)c3cccc(F)c3)[C@H]2CO)cc1	.	-	-	-	-	-	.
CCCNC(=O)[C@H]1[C@H](CO)[C@H]2Cn3c(ccc(-c4ccc(F)cc4)c3=O)[C@H]2N1CC1CC1	.	-	-	.	-	-	.
CC(=O)Nc1sc2c(c1-c1nc3ccccc3s1)CN(C(C)C)CC2	-	67	-	-	-	-	17µM
Cc1cc(C)c2nc(C)cc(Nc3ccc(C(=O)NCCO)cc3)c2c1	-	50.2	-	-	-	-	-
O=C(C[C@H]1CC[C@@H](NC(=O)C2CCC2)[C@@H](CO)O1)NCCCN1CCOCC1	.	-	-	-	-	-	.
c1ccc2c(c1)[nH]c1c(N3CCCC3)ncnc12	-	-	.	.	.	-	.
O=C(NC[C@H]1CC[C@@H]2[C@@H](CN2S(=O)(=O)c2ccccc2[N+](=O)[O-])O1)c1cccnc1	.	.	-	.	-	.	.
CCN(CC)CCCNC(=O)C1CCN(c2ncnc3c2sc2cccc(F)c23)CC1	-	53	-	-	-	-	-
O=C(NC[C@@H]1CC[C@H]2[C@H](CN2Cc2cc(-c3ccccc3)on2)O1)c1ccc2c(c1)OCO2	.	.	-	.	.	.	.
O=C(Nc1ccc(C2=NCCN2)cc1)c1ccc(C(=O)Nc2ccc(C3=NCCN3)cc2)c(Cl)c1	-	?	-	-	-	-	-
CSc1nnc2c3cc(F)ccc3n(Cc3ccccc3)c2n1	-	-	.	-	.	-	.
CC(=O)N(C)C[C@@H]1Oc2ccccc2C(=O)N(C)C[C@H]1C	.	.	.	-	.	.	.
Cc1noc(C)c1S(=O)(=O)N(C)C[C@@H]1OCCCC[C@@H](C)Oc2ccc(NC(=O)NC3CCCCC3)cc2C(=O)N([C@H](C)CO)C[C@@H]1C	.	-	-	.	-	-	.
CCN(CC)CCN(C(=O)C1=COCCO1)c1nc2c(OC)ccc(OC)c2s1	-	77	-	-	-	.	-
CN1CCN(c2ncnc3c2[nH]c2ccc(F)cc23)CC1	-	75.9	.	.	.	-	-

Screening data (PubChem BioAssay)
